Reference: ChEMBL document CHEMBL1125156, “Inhibitors of human leukocyte proteinase-3” (J Med Chem, 1990)
Active and inactive are the calls of the source. No cut-off for these calls is given here.

Tests used:
[1] = biological target: T1, Myeloblastin (Homo sapiens) (UniProt P24158); assay: Evaluated for the inhibition of Human leukocyte Proteinase 3 (PR-3) following a 10-min incubation with a 50-fold excess of inhibitor; conditions: concentration not given here
T1 sequence (whole entry): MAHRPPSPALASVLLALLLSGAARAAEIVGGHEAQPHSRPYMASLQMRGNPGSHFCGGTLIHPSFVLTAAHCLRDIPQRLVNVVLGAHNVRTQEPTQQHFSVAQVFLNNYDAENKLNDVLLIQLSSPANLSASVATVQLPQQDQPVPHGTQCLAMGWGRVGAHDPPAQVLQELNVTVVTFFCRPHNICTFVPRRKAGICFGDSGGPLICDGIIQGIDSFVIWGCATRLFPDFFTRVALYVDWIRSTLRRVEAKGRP

[2] = biological target: T1, Myeloblastin (Homo sapiens); assay: Evaluated for the inhibition of Human leukocyte Proteinase 3 (PR-3)
How it was run: (§1)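 PR-3 purified from polymorphonuclear leukocyte granules. Inhibitor in DMSO was incubated with enzyme in 0.1 M phosphate, pH 6.5, in a constant-temperature bath. Aliquots taken over time went into BOC-Ala-p-nitrophenol (20 mM acetonitrile stock) in phosphate buffer. After 30 s, A347.5 was read for 1 min. kobs came from ln(vt/v0) versus time and is reported as kobs/[I] (M-1 s-1).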

[3] = biological target: T2, Neutrophil elastase (Homo sapiens) (UniProt P08246); assay: Evaluated for the inhibition of Human leukocyte elastase
T2 sequence (whole entry): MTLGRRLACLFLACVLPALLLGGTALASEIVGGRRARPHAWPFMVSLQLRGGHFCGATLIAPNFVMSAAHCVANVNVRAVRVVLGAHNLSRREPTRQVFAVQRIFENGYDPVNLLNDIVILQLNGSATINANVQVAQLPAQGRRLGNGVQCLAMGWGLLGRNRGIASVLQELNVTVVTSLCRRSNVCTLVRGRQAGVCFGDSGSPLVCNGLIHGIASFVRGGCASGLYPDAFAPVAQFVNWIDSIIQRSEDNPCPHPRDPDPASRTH

[4] = biological target: T1, Myeloblastin (Homo sapiens); assay: Evaluated for the inhibition of Human leukocyte Proteinase 3 (PR-3); Inactive; how it was run: as §1

| Structure (SMILES) | K obs / 1 [2] | also measured |
| --- | --- | --- |
| O=C1CCC(=O)N1OS(=O)(=O)/C=C/c1ccccc1 |  | inhibition [1]: < 35% |
| CS(=O)(=O)ON1C(=O)CCC1=O |  | K obs / 1 [4]: inactive |
| CS(=O)(=O)ON1C(=O)CC(Cc2ccccc2)C1=O (stereo not drawn) |  | K obs / 1 [3]: 1100 M⁻¹ s⁻¹; K obs / 1 [4]: inactive |
| CC1CC(=O)N(OS(C)(=O)=O)C1=O (stereo not drawn) | 2300 M⁻¹ s⁻¹ |  |
| O=C1CC(Cc2ccccc2)C(=O)N1OS(=O)(=O)/C=C/c1ccccc1 (stereo not drawn) |  | inhibition [1]: < 35% |
| CC(C)C1CC(=O)N(OS(=O)(=O)/C=C/c2ccccc2)C1=O (stereo not drawn) | 8100 M⁻¹ s⁻¹ | K obs / 1 [3]: 100000 M⁻¹ s⁻¹ |

The next lines start with results.

| K obs / 1 [2] | Structure (SMILES) | also measured |
| --- | --- | --- |
| 1200 M⁻¹ s⁻¹ | CC(C)CC1CC(=O)N(OS(C)(=O)=O)C1=O (stereo not drawn) |  |
| 13400 M⁻¹ s⁻¹ | CCC1CC(=O)N(OS(C)(=O)=O)C1=O (stereo not drawn) |  |
| 3800 M⁻¹ s⁻¹ | CCCCC1CC(=O)N(OS(=O)(=O)/C=C/c2ccccc2)C1=O (stereo not drawn) |  |
| 8600 M⁻¹ s⁻¹ | CCCC1CC(=O)N(OS(C)(=O)=O)C1=O (stereo not drawn) | K obs / 1 [3]: 8600 M⁻¹ s⁻¹ |
| 2200 M⁻¹ s⁻¹ | CC(C)C1CC(=O)N(OS(C)(=O)=O)C1=O (stereo not drawn) |  |
| 10400 M⁻¹ s⁻¹ | CC(C)CC1CC(=O)N(OS(=O)(=O)/C=C/c2ccccc2)C1=O (stereo not drawn) |  |
| 800 M⁻¹ s⁻¹ | CCCCC1CC(=O)N(OS(C)(=O)=O)C1=O (stereo not drawn) | K obs / 1 [3]: 4100 M⁻¹ s⁻¹ |
| 4500 M⁻¹ s⁻¹ | CC1CC(=O)N(OS(=O)(=O)/C=C/c2ccccc2)C1=O (stereo not drawn) |  |
